From ChEMBL document CHEMBL1208769, “Anti-T. cruzi activities and QSAR studies of 3-arylquinoxaline-2-carbonitrile di-N-oxides” (Bioorg Med Chem Lett, 2010)

Assays:
Trypanosoma cruzi [1] = test: Antitrypanosomal activity against Trypanosoma cruzi Tulahuen 2 epimastigotes assessed as inhibition of parasite growth at 25 uM relative to control; type: functional; settings: read-out: GI
Procedure, shortened: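 Epimastigotes of T. cruzi Tulahuen 2 strain exposed to compound at 25 µM. Growth inhibition is given as percentage relative to untreated parasites. Values are means of three separate experiments, SD under 10%.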

Trypanosoma cruzi [2] = test: Antitrypanosomal activity against Trypanosoma cruzi Tulahuen 2 epimastigotes; type: functional, organism-based
[3] = Octanol-water partition coefficient of the compound; type: physicochemical

| Structure (SMILES) | inhibition of growth at 25 µM (Trypanosoma cruzi [1]) | IC50 (Trypanosoma cruzi [2]) | logP [3] |
| --- | --- | --- | --- |
| N#Cc1c(-c2ccc(OC(F)(F)F)cc2)[n+]([O-])c2cc(F)c(F)cc2[n+]1[O-] | 74.4% | 9.9 µM | 2.45 |
| N#Cc1c(-c2ccco2)[n+]([O-])c2cc(F)c(F)cc2[n+]1[O-] | 70.7% | 13.1 µM | 1.38 |
| N#Cc1c(-c2ccco2)[n+]([O-])c2cc(Cl)c(Cl)cc2[n+]1[O-] | 67% | 13.1 µM | 1.64 |
| Cc1cc2c(cc1C)[n+]([O-])c(-c1ccco1)c(C#N)[n+]2[O-] | 64.7% | 20.1 µM | 1.1 |
| N#Cc1c(-c2cccs2)[n+]([O-])c2cc(F)c(F)cc2[n+]1[O-] | 82.9% | 10.4 µM | 2.15 |
| N#Cc1c(-c2cccs2)[n+]([O-])c2cc(Cl)c(Cl)cc2[n+]1[O-] | 78.5% | 10.4 µM | 2.41 |
| Cc1cc2c(cc1C)[n+]([O-])c(-c1cccs1)c(C#N)[n+]2[O-] | 84.8% | 16.7 µM | 1.87 |
| COc1ccccc1N1CCN(c2c(C#N)[n+]([O-])c3cc(Cl)ccc3[n+]2[O-])CC1 | 100% | 6.5 µM | 1.91 |
| N#Cc1c(N2CCN(c3cccc(C(F)(F)F)c3)CC2)[n+]([O-])c2ccc(Cl)cc2[n+]1[O-] | 94% | 6.7 µM | 2.99 |
| N#Cc1c(NC(=O)c2ccco2)[n+]([O-])c2cc(F)c(F)cc2[n+]1[O-] | 53.1% | 19.2 µM | 0.868 |
| N#Cc1c(NC(=O)c2cccs2)[n+]([O-])c2cc(F)c(F)cc2[n+]1[O-] | 92.4% | 10.8 µM | 1.62 |
| COc1ccc(-c2c(C#N)[n+]([O-])c3cc(C)c(C)cc3[n+]2[O-])cc1 | 100% | 18.3 µM | 2.06 |
| Cc1cc2c(cc1C)[n+]([O-])c(-c1ccc(OC(F)(F)F)cc1)c(C#N)[n+]2[O-] | 79.8% | 10.6 µM | 2.41 |
| N#Cc1c(-c2ccc(OC(F)(F)F)cc2)[n+]([O-])c2cc(Cl)c(Cl)cc2[n+]1[O-] | 82% | 7.2 µM | 2.68 |
